From PMC9494671 (ACS Omega, 2022)

Key:
[1] = test system: Human breast adenocarcinoma cell line (MCF-7); assay: MTT cytotoxicity assay, MCF-7; assay type: cell-based; conditions: for IC50: Homo sapiens, MCF7, 24 h, read-out: IC50 (μM) MCF-7; for cytotoxic activity, class in words, MCF-7: MTT assay
Procedure, shortened: (§1)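 Cells grown in RPMI-1640 with 10% FBS, penicillin 100 units/mL and streptomycin 100 μg/mL at 37 °C, 5% CO2. Seeded at 1.0 × 10^4 cells/well for 48 h, then exposed to a range of test compound concentrations for 24 h, with CA-4 as positive control. MTT (5 mg/mL solution) added for 4 h, formazan dissolved in DMSO, absorbance read at 570 nm. IC50 = 50% growth inhibition, mean ± SD.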

[2] = test system: Epitheloid cervix carcinoma cell line (HeLa); assay: MTT cytotoxicity assay, HeLa; assay type: cell-based, human; conditions: for IC50: Homo sapiens, 24 h, read-out: IC50 (μM) HeLa; for cytotoxic activity, class in words, HeLa: MTT assay
Procedure, shortened: as §1

[3] = test system: tubulin; assay: In vitro tubulin polymerization inhibition assay; assay type: biochemical; conditions: read-out: IC50 (μM) tubulin polymerization inhibition; 4 mg/mL tubulin, 37 °C, OD340, mean ± SD from three independent experiments
[4] = test system: Human colorectal carcinoma cell line (HCT-116); assay: MTT cytotoxicity assay, HCT-116; assay type: cell-based; conditions: for IC50: Homo sapiens, HCT-116, 24 h, read-out: IC50 (μM) HCT-116; for cytotoxic activity, class in words, HCT-116: MTT assay
Procedure, shortened: as §1

[5] = cited from earlier work
[6] = test system: Human hepatocellular carcinoma cell line (HepG2); assay: MTT cytotoxicity assay, HepG2; assay type: cell-based; conditions: for IC50: Homo sapiens, HepG2, 24 h, read-out: IC50 (μM) HePG2; for cytotoxic activity, class in words, HepG2: MTT assay
Procedure, shortened: as §1

[7] = test system: HepG2, HCT-116, MCF-7, and HeLa cell lines; assay: MTT cytotoxicity assay, statements over the four tested cell lines; assay type: cell-based, human; conditions: all tested cell lines
Procedure, shortened: as §1

Row | IC50 [3] [µM] | Compound | IC50 [1] [µM] | IC50 [2] [µM] | IC50 [4] [µM] | solubility in water [5] | IC50 [6] [µM] | cytotoxic effect, class in words, tested cell lines [7] | cytotoxic activity, class in words, HepG2 [6] | cytotoxic activity, class in words, HCT-116 [4] | cytotoxic activity, class in words, MCF-7 [1] | cytotoxic activity, class in words, HeLa [2]
1 | […] | COc1ccc(/C=C\c2cc(OC)c(OC)c(OC)c2)cc1O [CA-4, combretastatin A-4, reference compound] | 4.17 ± 0.2 | 5.57 ± 0.3 | 5.23 ± 0.3 | weakly soluble in water | 4.5 ± 0.2 |  |  |  |  | 
2 |  | COc1cc(-c2csc(NC(=O)CCl)n2)cc(OC)c1OC [Compound 4, 2-Chloro-N-(4-(3,4,5-trimethoxyphenyl)thiazol-2-yl)acetamide] | 62.9 ± 3.1 | 76.9 ± 3.8 | 69 ± 3.5 |  | 62.6 ± 3.1 | weak (51–100 (weak)) |  |  |  | 
3 |  | COc1cc(-c2csc(NC(=O)CNCCO)n2)cc(OC)c1OC [Compound 5a, 2-((2-Hydroxyethyl)amino)-N-(4-(3,4,5-trimethoxyphenyl)thiazol-2-yl)acetamide] | 30 ± 1.5 | 50.9 ± 2.5 | 29.4 ± 1.5 |  | 22 ± 1.1 | moderate (21–50 (moderate)) |  |  |  | 
4 |  | CCCCNCC(=O)Nc1nc(-c2cc(OC)c(OC)c(OC)c2)cs1 [Compound 5b, 2-(Butylamino)-N-(4-(3,4,5-trimethoxyphenyl)thiazol-2-yl)acetamide] | 22.8 ± 1.1 | 28.3 ± 1.4 | 24.4 ± 1.2 |  | 10.9 ± 0.5 |  | strong (11–20 (strong)) |  |  | 
5 | 2.95 ± 0.18 | COc1cc(-c2csc(NC(=O)CNC(C)C)n2)cc(OC)c1OC [Compound 5c, 2-(Isopropylamino)-N-(4-(3,4,5-trimethoxyphenyl)thiazol-2-yl)acetamide] | 15.5 ± 0.8 | 16 ± 0.8 | 12.9 ± 0.6 |  | 11.9 ± 0.6 | strong (11–20 (strong)) |  |  |  | 
6 | 4.5 ± 0.27 | COc1cc(-c2csc(NC(=O)CN3CCNCC3)n2)cc(OC)c1OC [Compound 6a, 2-(Piperazin-1-yl)-N-(4-(3,4,5-trimethoxyphenyl)thiazol-2-yl)acetamide] | 40.9 ± 2 | 47.7 ± 2.4 | 28.9 ± 1.4 |  | 8.17 ± 0.4 |  |  |  |  | 
7 |  | COc1cc(-c2csc(NC(=O)CN3CCN(C)CC3)n2)cc(OC)c1OC [Compound 6b, 2-(4-Methylpiperazin-1-yl)-N-(4-(3,4,5-trimethoxyphenyl)thiazol-2-yl)acetamide] | 65.3 ± 3.3 | 87.3 ± 4.4 | 83.7 ± 4.2 |  | 74.6 ± 3.7 |  |  |  |  | 
8 |  | CCN1CCN(CC(=O)Nc2nc(-c3cc(OC)c(OC)c(OC)c3)cs2)CC1 [Compound 6c, 2-(4-Ethylpiperazin-1-yl)-N-(4-(3,4,5-trimethoxyphenyl)thiazol-2-yl)acetamide] | 41.4 ± 2.1 | 48.2 ± 2.4 | 37.2 ± 1.9 |  | 33.9 ± 1.7 |  |  |  |  | 
9 | 5 ± 0.3 | COc1cc(-c2csc(NC(=O)CN3CCN(c4ccc(F)cc4)CC3)n2)cc(OC)c1OC [Compound 6d, 2-(4-(4-Fluorophenyl)piperazin-1-yl)-N-(4-(3,4,5-trimethoxyphenyl)thiazol-2-yl)acetamide] | 9.64 ± 0.5 | 18.7 ± 0.9 | 15.7 ± 0.8 |  | 4.03 ± 0.2 |  |  |  |  | 
10 | 3.72 ± 0.23 | COc1cc(-c2csc(NC(=O)CN3CCOCC3)n2)cc(OC)c1OC [Compound 6e, 2-Morpholino-N-(4-(3,4,5-trimethoxyphenyl)thiazol-2-yl)acetamide] | 39.1 ± 2 | 58.8 ± 2.9 | 18 ± 0.9 |  | 19.8 ± 1 |  | strong (11–20 (strong)) | strong (11–20 (strong)) |  | 
11 |  | COc1cc(-c2csc(NC(=O)CNc3ccccc3)n2)cc(OC)c1OC [Compound 7a, 2-(Phenylamino)-N-(4-(3,4,5-trimethoxyphenyl)thiazol-2-yl)acetamide] | > 100 | 54.1 ± 2.7 | 52.5 ± 2.6 |  | 94.1 ± 4.7 |  | weak (51–100 (weak)) | weak (51–100 (weak)) | weak (51–100 (weak)) | noncytotoxic (above 100 (noncytotoxic))
12 |  | COc1cc(-c2csc(NC(=O)CNc3ccc(Br)cc3)n2)cc(OC)c1OC [Compound 7b, 2-((4-Bromophenyl)amino)-N-(4-(3,4,5-trimethoxyphenyl)thiazol-2-yl)acetamide] | 44.8 ± 2.2 | 13.1 ± 0.7 | 9.35 ± 0.5 |  | 34.2 ± 1.7 |  |  |  |  | 
13 | 2 ± 0.12 | COc1cc(-c2csc(NC(=O)CNc3ccc([N+](=O)[O-])cc3)n2)cc(OC)c1OC [Compound 7c, 2-((4-Nitrophenyl)amino)-N-(4-(3,4,5-trimethoxyphenyl)thiazol-2-yl)acetamide] | 10 ± 0.5 | 9.85 ± 0.5 | 7.3 ± 0.4 |  | 6.26 ± 0.3 |  |  |  |  | 
14 | 3.42 ± 0.21 | COc1cc(-c2csc(NC(=O)CNc3ccc(Br)c(C(F)(F)F)c3)n2)cc(OC)c1OC [Compound 7d, 2-((4-Bromo-3-(trifluoromethyl)phenyl)amino)-N-(4-(3,4,5-trimethoxyphenyl)thiazol-2-yl)acetamide] | 41.4 ± 2.1 | 29.8 ± 1.5 | 33.1 ± 1.7 |  | 28.1 ± 1.4 |  |  |  |  | 
15 |  | COc1cc(-c2csc(NC(=O)CNc3ccc(N4CCOCC4)cc3)n2)cc(OC)c1OC [Compound 7e, 2-((4-Morpholinophenyl)amino)-N-(4-(3,4,5-trimethoxyphenyl)thiazol-2-yl)acetamide] | 35 ± 1.7 | 41.5 ± 2.1 | 31.2 ± 1.6 |  | 25.7 ± 1.3 |  |  |  |  | 
16 | 3.91 ± 0.24 | COc1cc(-c2csc(NC(=O)CNN)n2)cc(OC)c1OC [Compound 8, 2-Hydrazinyl-N-(4-(3,4,5-trimethoxyphenyl)thiazol-2-yl)acetamide] | 8.66 ± 0.4 | 6.15 ± 0.3 | 5.32 ± 0.3 |  | 3.35 ± 0.2 |  |  |  |  | 
17 | 2.38 ± 0.14 | COc1cc(-c2csc(NC(=O)CN/N=C3\C(=O)Nc4ccc(Cl)cc43)n2)cc(OC)c1OC [Compound 9a, (Z)-2-(2-(5-Chloro-2-oxoindolin-3-ylidene)hydrazinyl)-N-(4-(3,4,5-trimethoxyphenyl)thiazol-2-yl)acetamide] | 9.8 ± 0.5 | 10.6 ± 0.5 | 10.1 ± 0.5 |  | 7.32 ± 0.4 |  |  |  |  | 
18 | 4.21 ± 0.26 | COc1cc(-c2csc(NC(=O)CN/N=C3\C(=O)Nc4ccc(C)cc43)n2)cc(OC)c1OC [Compound 9b, (Z)-2-(2-(5-Methyl-2-oxoindolin-3-ylidene)hydrazinyl)-N-(4-(3,4,5-trimethoxyphenyl)thiazol-2-yl)acetamide] | 11.6 ± 0.6 | 13.4 ± 0.7 | 9.93 ± 0.5 |  | 8.04 ± 0.4 |  |  |  |  | 
19 |  | COc1cc(-c2csc(Nc3csc(N)n3)n2)cc(OC)c1OC [Compound 10, N^4-(4-(3,4,5-Trimethoxyphenyl)thiazol-2-yl)thiazole-2,4-diamine] | 60.6 ± 3 | 48 ± 2.4 | 55.3 ± 2.8 |  | 49.6 ± 2.5 | moderate-to-weak |  |  |  | 
20 |  | COc1cc(-c2csc(NC(=O)NCCCl)n2)cc(OC)c1OC [Compound 11, 1-(2-Chloroethyl)-3-(4-(3,4,5-trimethoxyphenyl)thiazol-2-yl)urea] | 95.8 ± 4.8 | 89.9 ± 4.5 | 86.7 ± 4.3 |  | 93 ± 4.6 | weak (51–100 (weak)) |  |  |  | 
21 |  | COc1cc(-c2csc(NC(=O)NCCNc3ccccc3)n2)cc(OC)c1OC [Compound 12, 1-(2-(Phenylamino)ethyl)-3-(4-(3,4,5-trimethoxyphenyl)thiazol-2-yl)urea] | > 100 | 91.8 ± 4.6 | 88.5 ± 4.4 |  | > 100 |  |  |  |  | 
22 | 5.11 ± 0.31 | CCN1CCN(CCNC(=O)Nc2nc(-c3cc(OC)c(OC)c(OC)c3)cs2)CC1 [Compound 13a, 1-(2-(4-Ethylpiperazin-1-yl)ethyl)-3-(4-(3,4,5-trimethoxyphenyl)thiazol-2-yl)urea] | 16.9 ± 0.8 | 32.4 ± 1.6 | 20.1 ± 1 |  | 14.2 ± 0.7 |  | strong (11–20 (strong)) | strong (11–20 (strong)) | strong (11–20 (strong)) | moderate (21–50 (moderate))
23 |  | COc1cc(-c2csc(NC(=O)NCCN3CCOCC3)n2)cc(OC)c1OC [Compound 13b, 1-(2-Morpholinoethyl)-3-(4-(3,4,5-trimethoxyphenyl)thiazol-2-yl)urea] | 32 ± 1.6 | 43.9 ± 2.2 | 27.4 ± 1.4 |  | 25.7 ± 1.3 |  |  |  |  | 
